This is an account of results in ChEMBL document CHEMBL1944537, “6-Nitrobenzimidazole derivatives: potential phosphodiesterase inhibitors: synthesis and structure-activity relationship” (Bioorg Med Chem, 2012).

pIC50: −log10 of the molar value.

Target in one test: not listed separately
Nature of the test: (§1) Inhibition of Bothrops atrox venom phosphodiesterase-1 assessed as conversion of […] p-nitrophenol using bis(p-nitropheny1) phosphate as substrate preincubated for 30 mins by spectrophotometric analysis. In outline:
(§2)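 Crude dried snake venom as enzyme source, 0.000742 U/well, in 33 mM Tris-HCl pH 8.8 with 30 mM magnesium acetate. Substrate 0.33 mM bis(p-nitrophenyl) phosphate. Enzyme and test sample pre-incubated 30 min, then p-nitrophenol release followed as OD/min at 410 nm, 37 °C, on a microtitre plate reader. EDTA positive control. Run in triplicate; IC50 determined.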
With `O=[N+]([O-])c1ccc2nc(-c3ccc(O)cc3)[nH]c2c1`, the pIC50 was 5.62.

In the case of `O=[N+]([O-])c1ccc2nc(-c3ccc(O)c(O)c3)[nH]c2c1`, the pIC50 is 5.24.

Turning to `O=[N+]([O-])c1ccc2nc(-c3ccc(O)c(O)c3O)[nH]c2c1`, the pIC50 is 4.98. For `O=[N+]([O-])c1ccc2nc(-c3cccc(O)c3O)[nH]c2c1`, the pIC50 was 5.82. Same read-out and setting: with `O=[N+]([O-])c1ccc(-c2nc3cc([N+](=O)[O-])ccc3[nH]2)cc1` the figure was 3.81. The same measure, in the same setting: with `O=[N+]([O-])c1ccc2nc(-c3ccc(O)cc3O)[nH]c2c1` the figure was 4.94; with `O=C(O)CN(CCN(CC(=O)O)CC(=O)O)CC(=O)O` [EDETIC ACID], 3.56. The same measure, in the same setting: with `O=[N+]([O-])c1ccc2nc(-c3c(O)cc(O)cc3O)[nH]c2c1` the figure was 5.19; with `O=[N+]([O-])c1ccc2[nH]c(-c3ccc(Cl)cc3)nc2c1`, 3.92; with `O=[N+]([O-])c1ccc2nc(-c3cc(Cl)cc(Cl)c3O)[nH]c2c1`, 3.53. On to `COc1ccc(-c2nc3cc([N+](=O)[O-])ccc3[nH]2)cc1OC`, for which the pIC50 was 4.20.

A further test deals with Bothrops atrox. Described as §1. Set-up: concentration or dose not given beside the values. An outline of the steps:
as §2
For `O=[N+]([O-])c1ccc2[nH]c(-c3ccncc3)nc2c1`, the inhibition was under 50%. Regarding `O=[N+]([O-])c1ccc2nc(-c3cccc4cc5ccccc5cc34)[nH]c2c1`, the inhibition is under 50%. The same measure, in the same setting: with `CCOc1cccc(-c2nc3ccc([N+](=O)[O-])cc3[nH]2)c1O` the figure was under 50%; with `CSc1ccc(-c2nc3ccc([N+](=O)[O-])cc3[nH]2)cc1`, under 50%; with `O=[N+]([O-])c1ccc2nc(-c3cc(Cl)ccc3O)[nH]c2c1`, under 50%. As for `O=[N+]([O-])c1ccc(Cl)c(-c2nc3ccc([N+](=O)[O-])cc3[nH]2)c1`, the inhibition is under 50%.

Take `O=[N+]([O-])c1ccc2nc(-c3cccc4c3ccc3ccccc34)[nH]c2c1`: the inhibition is under 50%. The same measure, in the same setting: with `COc1cccc(-c2nc3ccc([N+](=O)[O-])cc3[nH]2)c1O` the figure was under 50%. On the same count and under the same terms, with `O=[N+]([O-])c1ccc2nc(-c3cc(O)ccc3O)[nH]c2c1` the figure was under 50%; with `CN(C)c1ccc(-c2nc3ccc([N+](=O)[O-])cc3[nH]2)cc1`, under 50%.

With `O=[N+]([O-])c1ccc2nc(-c3ccsc3)[nH]c2c1`, the inhibition is under 50%.

With `O=[N+]([O-])c1ccc2nc(-c3ccc(Cl)cc3Cl)[nH]c2c1`, the inhibition was under 50%. With `O=[N+]([O-])c1ccc2nc(-c3ccc(Cl)c(Cl)c3)[nH]c2c1`, the inhibition is under 50%. Still for that read-out and setting: with `O=[N+]([O-])c1ccc2nc(-c3ccccc3Cl)[nH]c2c1` the figure was under 50%. The same measure, in the same setting: with `O=[N+]([O-])c1ccc2nc(-c3ccc(Br)cc3)[nH]c2c1` the figure was under 50%; with `O=[N+]([O-])c1ccc2nc(-c3cc(Br)cc(Br)c3O)[nH]c2c1`, under 50%; with `O=[N+]([O-])c1ccc2nc(-c3ccccc3F)[nH]c2c1`, under 50%. On the same count and under the same terms, with `O=[N+]([O-])c1ccc2nc(-c3ccccc3O)[nH]c2c1` the figure was under 50%.

In the case of `Cc1ccc(-c2nc3cc([N+](=O)[O-])ccc3[nH]2)cc1`, the inhibition was under 50%. On the same count and under the same terms, with `O=[N+]([O-])c1ccc2[nH]c(-c3ccccc3)nc2c1` the figure was under 50%.
